Screening data as filed in PubChem BioAssay.
Only some compounds are listed: those with a hit (about 3.5% of all), similar ones and a draw of the others.
RGS4 inh – human RGS4 inhibition; HEK293 M3R/RGS4 inducible, Fluo-4 calcium flux; active compounds read high; triggered by carbachol at its EC20; 310,000 tested, 0.45% active; AID 463165; B-score at 10 µM;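 active = B-score, a plate-corrected calcium signal, over three deviations above library mean, with baseline fluorescence within five deviations of library mean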;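 note: RGS4 expression induced by doxycycline in cells with stable M3 receptor; B-score is computed from the integrated fluorescence ratio over baseline after carbachol; higher B-score means a larger calcium signal and so more RGS4 inhibition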
Target sequence (P49798 whole entry, looked up): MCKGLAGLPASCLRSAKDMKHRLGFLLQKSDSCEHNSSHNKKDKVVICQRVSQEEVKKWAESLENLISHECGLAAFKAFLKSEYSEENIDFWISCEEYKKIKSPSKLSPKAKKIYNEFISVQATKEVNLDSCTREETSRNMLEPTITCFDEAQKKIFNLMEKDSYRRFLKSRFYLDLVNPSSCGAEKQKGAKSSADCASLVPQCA
MrgX1 antagonist – antagonists of human MrgX1 receptor; 310,000 tested, 1.3% active; B-score at 10 µM; MRGX1-HEK293 calcium flux, Fluo-4, BAM8-22 antagonism; active compounds read low;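 active = calcium-response B-score plate-corrected more than 3 library SD below zero, starting fluorescence within 5 deviations, no agonist response on first addition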;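 note: peak minus trough fluorescence over baseline after final BAM8-22 challenge near maximal dose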
Target sequence (Q96LB2 whole entry, looked up): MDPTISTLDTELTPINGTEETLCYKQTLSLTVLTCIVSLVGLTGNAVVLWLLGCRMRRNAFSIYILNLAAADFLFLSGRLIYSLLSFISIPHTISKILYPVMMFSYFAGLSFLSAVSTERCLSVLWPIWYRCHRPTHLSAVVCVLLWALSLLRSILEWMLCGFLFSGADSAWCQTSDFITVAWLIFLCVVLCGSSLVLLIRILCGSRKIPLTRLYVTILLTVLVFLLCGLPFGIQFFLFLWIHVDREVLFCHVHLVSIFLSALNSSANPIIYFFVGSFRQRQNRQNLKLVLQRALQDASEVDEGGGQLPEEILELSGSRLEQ
RGS4 act – potentiators or activators of RGS4; HEK293 M3R/inducible RGS4, carbachol calcium flux Fluo4; active compounds read low; B-score at 10 µM; 310,000 tested, 0.92% active;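 active = B-score of the integrated calcium signal more than 4 SD below the library mean, with starting fluorescence not abnormally high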;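 note: negative B-score means reduced calcium response which marks RGS4 activation or potentiation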
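Assay system: Inducible-RGS4 HEK293 cells carrying M3 receptor | Schedule: Compound preincubation 20 min at room temperature before agonist | Signal: Kinetic calcium fluorescence imaging with Fluo4-AM dye, 2 µM | Read-out basis: B score from integrated fluorescence ratio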
MrgX1 agonist – human MrgX1 receptor agonism, primary screen | MrgX1-HEK293 cells, Fluo-4 calcium fluorescence, agonist mode; active compounds read high | AID 588627 | B-score at 10 µM | Q96LB2 | 310,000 tested, 0.44% active;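 active = calcium response B-score plate-corrected fluorescence ratio at least 3 library SD, with starting fluorescence B-score inside 5 SD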
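Material – MrgX1-expressing HEK293 cells · Input – 15,000 cells seeded per well · Dosing – compound as first of three additions · Times – overnight seeding, then 1 h dark dye loading · Measured by – kinetic Fluo-4 NW fluorescence of intracellular calcium · Read-out – B-scored fluorescence response ratio · Benchmarks – positive and negative control wells on each plate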
MrgX1 PAM – allosterically activates human MrgX1 receptor signaling | Q96LB2 | MrgX1-HEK293, Fluo-4 calcium flux, FDSS; active compounds read high | B-score at 10 µM | 310,000 tested, 0.63% active | AID 588675;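 active = plate-corrected calcium response at least 3 library SD above typical, normal starting fluorescence, not activating the receptor alone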;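 note: compound read alongside a low EC10 to EC30 dose of BAM8-22 agonist; peak minus trough fluorescence over baseline measured at the second addition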
RGS4 block valid – validation of RGS4 inhibitors; shares compounds with RGS4 inh; 1,700 tested, 65% active; HEK293 M3R/RGS4, carbachol calcium Fluo-4 fluorescence; carbachol added at its EC20; 0 = buffer wells, 100 = carbachol control; calcium response, % at 10 µM; AID 492999;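 active = duplicate-averaged calcium response above the buffer-only control mean plus 5 SD of those controls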;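 note: integrated fluorescence ratio F max minus min over baseline F0; higher response in RGS4-induced cells means RGS4 inhibition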
M3R Ca ctr – checks RGS4 inhibitor effects in non-induced HEK293 M3R cells. shares compounds with RGS4 inh. carbachol calcium Fluo-4; submaximal (EC20) carbachol stimulus; buffer wells 0%, carbachol control wells 100%. activity (percent), % at 10 µM. 1,900 tested, 20% active. AID 493000; call rule not given here;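 note: RGS4 induction absent so cells express M3R without RGS4; higher means more calcium signal and flags a non-specific hit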
RGS4 inh ctr2 – signal in non-induced cells without carbachol, RGS4 inhibitor counter-screen. AID 493001. 1,900 tested, 22% active. HEK293 M3R/RGS4 non-induced, Fluo-4 calcium, no carbachol; normalised: buffer wells 0%, carbachol wells 100%. shares compounds with RGS4 inh. calcium response (agonist-mode artifact), % at 10 µM;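 active = duplicate-averaged calcium rise in uninduced cells above buffer wells' mean plus 5 SD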
Each line names hits and unclear results; the compound was inactive in the other large screens (follow-up assays come after a bar, where shown).

CCc1cc2c(s1)NC(=O)CN=C2c1cccs1	RGS4 inh 6 | RGS4 block valid 24% | M3R Ca ctr 31% | RGS4 inh ctr2 inactive
Cn1c(O)c(C(=Nc2ccccc2)SCc2ccc(Cl)cc2)c(=O)n(C)c1=O	none
Cc1cccc(-n2c(O)c(/C=C3/C(c4ccccc4)=Nc4ccccc43)c(=O)[nH]c2=O)c1	MrgX1 agonist 47 | M3R Ca ctr inactive | RGS4 inh ctr2 29%
CCOC(=O)C1CCN(Cc2ccc(Cl)nc2)CC1	RGS4 inh 5.5 | RGS4 block valid 9.5% | M3R Ca ctr 30% | RGS4 inh ctr2 inactive
CCOc1ccc(N2C(=O)/C(=C\c3cccs3)C(=O)NC2=S)cc1	none | M3R Ca ctr inactive | RGS4 inh ctr2 inactive
Cc1ccc(N2C(=O)NC(=O)/C(=C/c3cnn(-c4ccc(C)cc4)c3)C2=O)cc1	RGS4 inh 4.8 | RGS4 block valid 10% | M3R Ca ctr inactive | RGS4 inh ctr2 inactive
COc1ccc(-n2c(O)c(/C=C3\C=Nc4ccc(Br)cc43)c(=O)[nH]c2=O)c(OC)c1	RGS4 inh 26 | RGS4 block valid 55% | M3R Ca ctr inactive | RGS4 inh ctr2 326%
Cc1ccc(Sc2ccc(C=C3C(=O)N(C)C(=O)N(C)C3=O)o2)cc1	none | RGS4 block valid inactive | M3R Ca ctr inactive | RGS4 inh ctr2 80%
Cc1ccc2c(c1Cl)NC(C(=O)O)C1CC(Sc3ccccc3[N+](=O)[O-])C(Cl)C21 (stereo not drawn)	none
O=C1NC(=O)N(c2ccccc2)C(=O)/C1=C\C=C\c1ccccc1	RGS4 inh 16 | RGS4 block valid 114% | M3R Ca ctr 31% | RGS4 inh ctr2 24%
Cc1cc(OCC(=O)N2CCC(C(=O)O)CC2)c2c3c(c(=O)oc2c1)CCCC3	none
COC1C(OC(=O)c2ccc(C)[nH]2)C(O)C(Oc2ccc3c(O)c(NC(=O)c4ccc(O)c(CC=C(C)C)c4)c(=O)oc3c2Cl)OC1(C)C (stereo not drawn)	none (no result: RGS4 inh, RGS4 act)
c1cc(C2N3CCCN2CC3)ccn1 (stereo not drawn)	none
O=C1NC(=S)NC(=O)C1=Cc1ccc(Br)s1	RGS4 inh 22 | RGS4 block valid 78% | M3R Ca ctr inactive | RGS4 inh ctr2 18%
COc1ccc2c(C)c(CC(=O)N3C[C@H]4C[C@@H](C3)c3cccc(=O)n3C4)c(=O)oc2c1C	none
O=c1[nH]c(=O)n(CCC2=CCCCC2)c(O)c1/C=N/Nc1cccc2ccccc12	RGS4 inh 5.7 | RGS4 block valid 9.0% | M3R Ca ctr inactive | RGS4 inh ctr2 inactive
Cn1cccc1/C=C1\C(=O)NC(=O)N(Cc2ccccc2)C1=O	none
Cc1ccc2[nH]c(C)c(CCNCc3cccnc3)c2c1	none
CN1CCN(Cc2ccc3ccccc3c2)CC1	none
NN=C(N)N	none (no result: RGS4 inh, RGS4 act)
O=c1oc2ccccc2c(O)c1[C@H]1c2ccc(O)cc2Oc2c1c(=O)oc1ccccc21	RGS4 inh 11 | RGS4 block valid 58% | M3R Ca ctr 35% | RGS4 inh ctr2 inactive
O=C(O)c1ccccc1NC(=O)N1C[C@H]2C[C@@H](C1)c1cccc(=O)n1C2	none
CN1C(=O)NC(=O)/C(=C/c2ccc([N+](=O)[O-])s2)C1=O	RGS4 inh 7.2 | RGS4 block valid 14% | M3R Ca ctr inactive | RGS4 inh ctr2 inactive
CC12CN3CN(C1)CC(C)(C3)C2=NO	RGS4 inh 5.2 | RGS4 block valid inactive | M3R Ca ctr inactive | RGS4 inh ctr2 inactive
COc1ccc(OC)c(N2C(=O)NC(=O)/C(=C\c3ccc([N+](=O)[O-])s3)C2=O)c1	RGS4 inh 8 | RGS4 block valid 18% | M3R Ca ctr inactive | RGS4 inh ctr2 inactive
Cc1ccc(C(O)P(=O)(Oc2ccccc2)Oc2ccccc2)cc1 (stereo not drawn)	none
CCC1(OC(=O)c2ccccc2)CC(C)N(C)CC1C (stereo not drawn)	none
Cc1ccc(N2C(=O)NC(=O)/C(=C/C=C/c3ccco3)C2=O)cc1	none | RGS4 block valid inactive | M3R Ca ctr inactive | RGS4 inh ctr2 16%
Cn1cccc1/C=C1/C(=O)NC(=S)N(Cc2ccc(F)cc2)C1=O	RGS4 inh 7.2, MrgX1 PAM 7 | RGS4 block valid inactive | M3R Ca ctr inactive | RGS4 inh ctr2 inactive
COC(=O)[C@]12OC[C@]34C([C@@H](O)[C@@H]1O)[C@]1(C)CC(=O)C(O)=C(C)[C@@H]1C[C@H]3OC(=O)[C@H](O)[C@@H]24 (stereo partly drawn)	none
CN1C(=O)/C(=C\c2ccc(Br)s2)C(=O)NC1=S	RGS4 inh 19 | RGS4 block valid 5.5% | M3R Ca ctr inactive | RGS4 inh ctr2 inactive
O=C(N/N=C/c1c(O)n(CCc2ccccc2)c(=O)[nH]c1=O)c1ccccc1	MrgX1 antagonist -5.4 | RGS4 block valid inactive | M3R Ca ctr inactive | RGS4 inh ctr2 7.5%
C[C@@H]1CN(C2CCC(C#N)(c3ccc(F)cc3)CC2)CC[C@]1(C(=O)O)c1ccccc1 (stereo partly drawn)	none (no result: RGS4 inh, RGS4 act)
O=C1NC(=O)N(Cc2ccc(F)cc2)C(=O)/C1=C\C=C\c1ccco1	RGS4 inh 12, MrgX1 PAM 8.3 | RGS4 block valid 10% | M3R Ca ctr inactive | RGS4 inh ctr2 12%
CN1CCc2cc(O)cc3c2[C@H]1Cc1ccc(O)c(O)c1-3	RGS4 inh 7.3 | RGS4 block valid 30% | M3R Ca ctr inactive | RGS4 inh ctr2 inactive
O=C1NC(=S)N(c2ccccc2F)C(=O)/C1=C\c1cccs1	RGS4 inh 9.5 | RGS4 block valid 34% | M3R Ca ctr inactive | RGS4 inh ctr2 inactive
O=C(c1ccc(N2CCCCCC2)c([N+](=O)[O-])c1)N1CCC2(CC1)OCCO2	none
CCN1C(=O)C(=Cc2ccc(C)s2)C(=O)N(CC)C1=S	none
Cn1cccc1/C=C1/C(=O)NC(=O)N(Cc2ccccc2)C1=O	none
CCNC(=O)C1OC(n2cnc3c(N)ncnc32)C(O)C1O (stereo not drawn)	RGS4 inh 15, MrgX1 agonist 30 | RGS4 block valid 48% | M3R Ca ctr 72% | RGS4 inh ctr2 inactive
Cc1cc(C)[n+](CCCC[n+]2c(C)cc(C)cc2C)c(C)c1	none
O=C1CNC(c2ccccc2Cl)c2cc(Br)ccc2N1 (stereo not drawn)	none
COc1ccc(NC(=O)c2cc([N+](=O)[O-])ccc2N2CCNCC2)cc1	none
O=C1NC(=O)N(c2ccccc2)C(=O)/C1=C\c1ccc([N+](=O)[O-])s1	none
Cn1cccc1/C=C1/C(=O)NC(=O)N(Cc2ccc(F)cc2)C1=O	none | RGS4 block valid inactive | M3R Ca ctr inactive | RGS4 inh ctr2 9.0%
